Reference: ChEMBL document CHEMBL5653622 (Oncotarget, 2016)
Activity calls are given as the source filed them. No cut-off for these calls is given here.

How the values were obtained:
[1] = Cmax in BALB/C mouse plasma at 10 mg/kg, iv by LC/MS-MS analysis; format: ADME, organism-based
In short: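 Female BALB/c mice received a single 10mg/kg bolus i.v. or p.o. Plasma (and spleen homogenate) extracted with methanol containing internal standards. Concentrations were measured by LC/MS-MS and PK parameters calculated with modelling software.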

[2] = target: Mitogen-activated protein kinase 14 (Homo sapiens) (UniProt Q16539); assay: Inhibition of human p38a MAPK assessed as remaining activity at 10 uM in presence of ATP by radiometric kinase assay relative to control
[3] = target: Serine/threonine-protein kinase 33 (Homo sapiens) (UniProt Q9BYT3); assay: Inhibition of human STK33 assessed as remaining activity at 10 uM in presence of ATP by radiometric kinase assay relative to control
[4] = target: NUAK family SNF1-like kinase 1 (Homo sapiens) (UniProt O60285); assay: Inhibition of human NUAK1 assessed as remaining activity at 10 uM in presence of ATP by radiometric kinase assay relative to control
Homo sapiens [5] = species: Homo sapiens; assay: Inhibition of human AMPK assessed as remaining activity at 10 uM in presence of ATP by radiometric kinase assay relative to control
[6] = target: Serine/threonine-protein kinase MARK1 (Homo sapiens) (UniProt Q9P0L2); assay: Inhibition of human MARK1 assessed as remaining activity at 10 uM in presence of ATP by radiometric kinase assay relative to control
[7] = target: Inhibitor of nuclear factor kappa-B kinase subunit epsilon (Homo sapiens) (UniProt Q14164); assay: Inhibition of human IKKe assessed as remaining activity at 10 uM in presence of ATP by radiometric kinase assay relative to control
[8] = target: Serine/threonine-protein kinase pim-1 (Homo sapiens) (UniProt P11309); assay: Inhibition of human PIM1 assessed as remaining activity at 10 uM in presence of ATP by radiometric kinase assay relative to control
[9] = target: Serine/threonine-protein kinase pim-3 (Homo sapiens) (UniProt Q86V86); assay: Inhibition of human PIM3 assessed as remaining activity at 10 uM in presence of ATP by radiometric kinase assay relative to control
[10] = target: Mitogen-activated protein kinase kinase kinase 5 (Homo sapiens) (UniProt Q99683); assay: Inhibition of human ASK1 assessed as remaining activity at 10 uM in presence of ATP by radiometric kinase assay relative to control
[11] = target: Tyrosine-protein kinase ABL1 (Homo sapiens) (UniProt P00519); assay: Inhibition of human ABL assessed as remaining activity at 10 uM in presence of ATP by radiometric kinase assay relative to control
[12] = target: Tyrosine-protein kinase SYK (Homo sapiens) (UniProt P43405); assay: Inhibition of human SYK assessed as remaining activity at 10 uM in presence of ATP by radiometric kinase assay relative to control
[13] = target: Ephrin type-A receptor 4 (Homo sapiens) (UniProt P54764); assay: Inhibition of human EPH-A4 assessed as remaining activity at 10 uM in presence of ATP by radiometric kinase assay relative to control
[14] = target: Receptor tyrosine-protein kinase erbB-4 (Homo sapiens) (UniProt Q15303); assay: Inhibition of human HER4 assessed as remaining activity at 10 uM in presence of ATP by radiometric kinase assay relative to control
Homo sapiens [15] = species: Homo sapiens; assay: Inhibition of human VEG-FR assessed as remaining activity at 10 uM in presence of ATP by radiometric kinase assay relative to control
[16] = target: Serine/threonine-protein kinase 16 (Homo sapiens) (UniProt O75716); assay: Inhibition of human MPSK1 assessed as remaining activity at 10 uM in presence of ATP by radiometric kinase assay relative to control
[17] = target: Tyrosine-protein kinase Lck (Homo sapiens) (UniProt P06239); assay: Inhibition of human Lck assessed as remaining activity at 10 uM in presence of ATP by radiometric kinase assay relative to control
[18] = target: Serine/threonine-protein kinase BRSK2 (Homo sapiens) (UniProt Q8IWQ3); assay: Inhibition of human BRSK2 assessed as remaining activity at 10 uM in presence of ATP by radiometric kinase assay relative to control
[19] = target: NUAK family SNF1-like kinase 1 (Homo sapiens) (UniProt O60285); assay: Inhibition of human NUAK1 at 10 uM in presence of ATP by radiometric kinase assay relative to control
[20] = target: Serine/threonine-protein kinase BRSK1 (Homo sapiens) (UniProt Q8TDC3); assay: Inhibition of human BRSK1 at 10 uM in presence of ATP by radiometric kinase assay relative to control
[21] = target: Vascular endothelial growth factor receptor 1 (Homo sapiens, UniProt P17948); assay: Inhibition of VEGFR1 (unknown origin) by FRET based Z-LYTE kinase assay
[22] = target: MAP/microtubule affinity-regulating kinase 3 (Homo sapiens, UniProt P27448); assay: Inhibition of human MARK3 by FRET based Z-LYTE kinase assay
[23] = target: Dual specificity protein kinase CLK2 (Homo sapiens, UniProt P49760); assay: Inhibition of human CLK2 by FRET based Z-LYTE kinase assay
[24] = target: AMP-activated protein kinase (AMPK) alpha-1/beta-1/gamma-1 (Homo sapiens, UniProt P54619+Q13131+Q9Y478); assay: Inhibition of AMPK alpha1/beta1/gamma1 (unknown origin) by FRET based Z-LYTE kinase assay; format: protein-complex assay
HT-29 = assay: Induction of cell cycle arrest in etoposide induced human HT-29 cells assessed as decrease in accumulation of cells at G2/M phase at 1 to 5 uM incubated for 24 hrs by BrdU and PI staining based flow cytometry analysis; format: functional; conditions: dose 1-5 µM
In short: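 HT29 cells exposed for 24h, stained with bromodeoxyuridine and propidium iodide, and cell-cycle distribution measured by flow cytometry.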

[25] = AUC (0 to t) in BALB/C mouse spleen at 10 mg/kg, po by LC/MS-MS analysis; format: ADME, organism-based
[26] = AUC (0 to infinity) in BALB/C mouse spleen at 10 mg/kg, iv by LC/MS-MS analysis; format: ADME, organism-based
[27] = Toxicity in Emu-Myc driven transgenic mouse transplant model of B-cell lymphoma assessed as reduction in weight of the inguinal lymph nodes at 150 mg/kg, po administered for 9 days; format: organism-based; conditions: in vivo, 216 h, time 9 day
[28] = Toxicity in Emu-Myc driven transgenic mouse transplant model of B-cell lymphoma assessed as reduction in weight of the mesenteric lymph nodes at 150 mg/kg, po administered for 9 days; format: organism-based; conditions: in vivo, 216 h, time 9 day
[29] = Toxicity in Emu-Myc driven transgenic mouse transplant model of B-cell lymphoma assessed as reduction in weight of kidney at 150 mg/kg, po administered for 9 days; format: organism-based; conditions: in vivo, 216 h, time 9 day
[30] = Toxicity in Emu-Myc driven transgenic mouse transplant model of B-cell lymphoma assessed as change in body temperature at 150 mg/kg, po administered for 9 days; format: organism-based; conditions: in vivo, 216 h, time 9 day
[31] = target: Ribosomal protein S6 kinase alpha-1 (Homo sapiens, UniProt Q15418); assay: Inhibition of human RSK1 by 33P radiometric kinase assay

Chain of NUAK family SNF1-like kinase 1 (Homo sapiens) (O60285 whole entry): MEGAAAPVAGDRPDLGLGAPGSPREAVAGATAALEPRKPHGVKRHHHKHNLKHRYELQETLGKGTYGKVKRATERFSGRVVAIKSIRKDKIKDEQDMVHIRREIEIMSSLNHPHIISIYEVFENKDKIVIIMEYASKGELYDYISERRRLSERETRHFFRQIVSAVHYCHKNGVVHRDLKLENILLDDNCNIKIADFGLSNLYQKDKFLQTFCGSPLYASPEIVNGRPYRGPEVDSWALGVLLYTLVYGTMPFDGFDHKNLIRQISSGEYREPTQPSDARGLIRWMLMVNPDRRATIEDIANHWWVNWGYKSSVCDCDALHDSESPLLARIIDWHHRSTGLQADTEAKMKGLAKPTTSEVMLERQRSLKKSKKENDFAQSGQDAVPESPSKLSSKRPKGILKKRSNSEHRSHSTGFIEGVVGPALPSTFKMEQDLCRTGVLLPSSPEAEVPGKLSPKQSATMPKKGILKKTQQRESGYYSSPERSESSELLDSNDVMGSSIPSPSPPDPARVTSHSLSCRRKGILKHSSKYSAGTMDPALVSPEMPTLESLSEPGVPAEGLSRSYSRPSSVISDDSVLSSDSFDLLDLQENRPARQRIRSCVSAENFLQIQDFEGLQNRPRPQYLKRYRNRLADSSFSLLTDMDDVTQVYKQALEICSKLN
Chain of Serine/threonine-protein kinase pim-1 (Homo sapiens) (P11309 whole entry, looked up): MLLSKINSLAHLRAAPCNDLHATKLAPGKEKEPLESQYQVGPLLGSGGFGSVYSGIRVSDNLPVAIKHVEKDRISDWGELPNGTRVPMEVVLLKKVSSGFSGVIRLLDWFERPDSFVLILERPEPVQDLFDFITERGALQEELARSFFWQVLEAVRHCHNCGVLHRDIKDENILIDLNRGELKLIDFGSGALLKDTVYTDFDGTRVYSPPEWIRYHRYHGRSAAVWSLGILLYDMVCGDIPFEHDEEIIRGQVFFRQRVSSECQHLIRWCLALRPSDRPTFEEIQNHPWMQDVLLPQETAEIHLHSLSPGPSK
Chain of Serine/threonine-protein kinase BRSK1 (Homo sapiens) (Q8TDC3 whole entry): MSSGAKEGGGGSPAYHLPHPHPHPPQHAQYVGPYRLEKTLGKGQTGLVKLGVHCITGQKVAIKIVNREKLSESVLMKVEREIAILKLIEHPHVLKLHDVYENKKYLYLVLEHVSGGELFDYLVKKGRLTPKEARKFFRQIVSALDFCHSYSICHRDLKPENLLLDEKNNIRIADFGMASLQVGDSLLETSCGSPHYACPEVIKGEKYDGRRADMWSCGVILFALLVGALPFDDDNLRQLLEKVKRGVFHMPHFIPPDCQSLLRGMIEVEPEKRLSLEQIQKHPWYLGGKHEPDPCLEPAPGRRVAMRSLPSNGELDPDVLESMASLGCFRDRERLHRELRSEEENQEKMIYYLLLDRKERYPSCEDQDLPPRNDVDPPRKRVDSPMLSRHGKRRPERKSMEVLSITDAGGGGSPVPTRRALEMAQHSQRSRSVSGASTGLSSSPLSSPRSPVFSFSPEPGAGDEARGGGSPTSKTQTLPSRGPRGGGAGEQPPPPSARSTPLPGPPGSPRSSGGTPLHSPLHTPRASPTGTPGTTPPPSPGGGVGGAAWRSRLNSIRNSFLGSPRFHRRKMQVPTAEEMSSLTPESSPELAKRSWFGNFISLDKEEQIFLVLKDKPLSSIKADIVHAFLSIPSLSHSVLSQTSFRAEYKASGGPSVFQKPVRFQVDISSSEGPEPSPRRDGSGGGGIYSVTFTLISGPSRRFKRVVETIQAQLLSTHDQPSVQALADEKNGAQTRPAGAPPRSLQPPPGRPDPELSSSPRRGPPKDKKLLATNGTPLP
Chain of Serine/threonine-protein kinase BRSK2 (Homo sapiens) (Q8IWQ3 whole entry): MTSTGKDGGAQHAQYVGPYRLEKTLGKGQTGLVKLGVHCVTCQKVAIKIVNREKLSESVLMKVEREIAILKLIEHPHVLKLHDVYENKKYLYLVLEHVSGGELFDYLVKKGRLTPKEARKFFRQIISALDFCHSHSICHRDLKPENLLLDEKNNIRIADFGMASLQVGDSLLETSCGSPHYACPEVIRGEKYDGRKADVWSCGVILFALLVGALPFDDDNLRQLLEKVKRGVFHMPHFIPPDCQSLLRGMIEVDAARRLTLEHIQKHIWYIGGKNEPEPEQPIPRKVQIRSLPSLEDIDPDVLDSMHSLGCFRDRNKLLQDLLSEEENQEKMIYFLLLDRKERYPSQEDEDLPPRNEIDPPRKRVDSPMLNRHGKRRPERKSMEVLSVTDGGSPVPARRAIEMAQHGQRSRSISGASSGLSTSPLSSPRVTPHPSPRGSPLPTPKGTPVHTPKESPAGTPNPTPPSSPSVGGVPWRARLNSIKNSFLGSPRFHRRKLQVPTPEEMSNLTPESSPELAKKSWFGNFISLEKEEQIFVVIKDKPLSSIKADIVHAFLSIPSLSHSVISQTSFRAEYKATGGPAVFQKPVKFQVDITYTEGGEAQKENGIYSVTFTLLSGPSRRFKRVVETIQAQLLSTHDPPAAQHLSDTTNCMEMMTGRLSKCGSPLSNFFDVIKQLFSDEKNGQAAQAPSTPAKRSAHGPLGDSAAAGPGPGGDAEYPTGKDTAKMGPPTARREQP
Chain of Tyrosine-protein kinase Lck (Homo sapiens) (P06239 2-509 limits assumed): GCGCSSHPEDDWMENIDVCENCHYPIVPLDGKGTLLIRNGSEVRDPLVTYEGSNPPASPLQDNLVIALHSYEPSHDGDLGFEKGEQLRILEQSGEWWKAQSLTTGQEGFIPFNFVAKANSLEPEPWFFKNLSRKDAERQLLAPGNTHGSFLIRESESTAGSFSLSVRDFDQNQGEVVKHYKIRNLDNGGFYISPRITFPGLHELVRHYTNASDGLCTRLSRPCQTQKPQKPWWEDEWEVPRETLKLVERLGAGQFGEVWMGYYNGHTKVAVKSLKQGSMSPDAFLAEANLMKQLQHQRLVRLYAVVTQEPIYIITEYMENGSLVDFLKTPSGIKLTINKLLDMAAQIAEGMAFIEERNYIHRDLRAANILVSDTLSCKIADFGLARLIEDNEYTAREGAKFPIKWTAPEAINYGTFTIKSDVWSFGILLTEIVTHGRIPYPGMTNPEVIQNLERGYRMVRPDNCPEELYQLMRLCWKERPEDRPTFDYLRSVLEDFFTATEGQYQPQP
Chain of MAP/microtubule affinity-regulating kinase 3 (P27448 whole entry): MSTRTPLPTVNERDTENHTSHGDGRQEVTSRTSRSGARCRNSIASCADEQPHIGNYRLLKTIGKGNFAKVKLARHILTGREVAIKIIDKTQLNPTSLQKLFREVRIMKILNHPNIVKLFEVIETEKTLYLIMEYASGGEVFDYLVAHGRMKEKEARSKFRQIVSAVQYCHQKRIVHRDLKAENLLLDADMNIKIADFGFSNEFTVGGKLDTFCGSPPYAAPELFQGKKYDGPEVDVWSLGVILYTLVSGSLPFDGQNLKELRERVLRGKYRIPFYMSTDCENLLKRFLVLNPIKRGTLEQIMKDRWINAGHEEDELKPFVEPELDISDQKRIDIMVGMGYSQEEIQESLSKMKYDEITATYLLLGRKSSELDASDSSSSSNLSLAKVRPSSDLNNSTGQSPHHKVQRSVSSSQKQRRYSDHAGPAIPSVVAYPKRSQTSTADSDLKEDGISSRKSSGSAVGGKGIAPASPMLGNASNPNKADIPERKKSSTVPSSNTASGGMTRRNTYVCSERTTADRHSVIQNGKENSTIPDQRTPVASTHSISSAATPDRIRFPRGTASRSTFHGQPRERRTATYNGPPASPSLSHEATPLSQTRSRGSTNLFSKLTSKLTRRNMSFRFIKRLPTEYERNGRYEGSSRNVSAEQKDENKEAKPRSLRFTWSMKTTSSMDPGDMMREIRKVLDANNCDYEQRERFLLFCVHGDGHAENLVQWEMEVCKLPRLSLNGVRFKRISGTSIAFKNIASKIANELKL
Chain of Dual specificity protein kinase CLK2 (P49760 whole entry): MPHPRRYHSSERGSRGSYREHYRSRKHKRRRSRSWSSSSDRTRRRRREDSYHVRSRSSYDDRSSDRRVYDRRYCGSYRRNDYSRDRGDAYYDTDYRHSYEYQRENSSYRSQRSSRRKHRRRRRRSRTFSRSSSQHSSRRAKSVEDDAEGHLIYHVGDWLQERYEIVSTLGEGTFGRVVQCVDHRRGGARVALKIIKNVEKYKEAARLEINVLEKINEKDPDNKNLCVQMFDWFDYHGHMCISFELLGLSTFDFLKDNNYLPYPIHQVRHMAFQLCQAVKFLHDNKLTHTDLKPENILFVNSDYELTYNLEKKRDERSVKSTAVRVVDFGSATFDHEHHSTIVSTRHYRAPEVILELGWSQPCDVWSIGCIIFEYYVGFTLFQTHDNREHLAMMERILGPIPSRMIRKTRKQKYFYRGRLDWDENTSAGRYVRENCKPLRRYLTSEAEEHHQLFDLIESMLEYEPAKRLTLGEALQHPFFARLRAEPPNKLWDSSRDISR
Chain of Mitogen-activated protein kinase 14 (Homo sapiens) (Q16539 whole entry): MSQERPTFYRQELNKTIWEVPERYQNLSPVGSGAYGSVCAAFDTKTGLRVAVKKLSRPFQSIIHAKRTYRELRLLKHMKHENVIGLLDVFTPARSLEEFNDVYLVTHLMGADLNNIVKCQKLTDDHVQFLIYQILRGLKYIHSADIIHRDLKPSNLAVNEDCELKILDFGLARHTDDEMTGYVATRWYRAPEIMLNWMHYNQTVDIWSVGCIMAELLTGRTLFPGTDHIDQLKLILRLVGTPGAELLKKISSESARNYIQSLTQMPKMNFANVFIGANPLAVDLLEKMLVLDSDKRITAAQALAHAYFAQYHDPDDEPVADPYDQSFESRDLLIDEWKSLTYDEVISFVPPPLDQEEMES

N#Cc1cnc(Nc2cc(NC[C@H]3CNCCO3)c(C(F)(F)F)cn2)cn1 [SRA-737]
Cmax [1]: 4 µM | Activity [2]: 120% | Activity [3]: 39% | Activity [4]: 6% | Activity (Homo sapiens [5]): 32% | Activity [6]: 43% | Activity [7]: 102% | Activity [8]: 56% | Activity [9]: 36% | Activity [10]: 80% | Activity [11]: 93% | Activity [12]: 84% | Activity [13]: 71% | Activity [14]: 110% | Activity (Homo sapiens [15]): 13% | Activity [16]: 122% | Activity [17]: 78% | Activity [18]: 35% | inhibition [19]: 94% | inhibition [20]: 88% | IC50 [21]: 15.8 µM | IC50 [22]: 698 nM | IC50 [23]: 1370 nM | IC50 [24]: 2970 nM | Activity (HT-29): Active | AUC(0-t) [25]: 222 µM·h | AUC(0-inf) [26]: 262 µM·h | Activity [27]: Toxic | Activity [28]: Toxic | Activity [29]: Toxic | Activity [30]: Non-Toxic | IC50 [31]: 362 nM
